Measurements from ChEMBL document CHEMBL4689842, “EUbOPEN Chemogenomics Library wave 1” (2021).

Tests used:
U2OS [1] = experiment: Incucyte cell viability with U2OS; type: toxicity, cell-based; conditions: human, 10 µM, compound concentration 10 uM; note: filed as whole numbers so only -1 and 0 and 1 occur
U2OS [2] = experiment: Multiplex assay against U2OS; type: toxicity, cell-based; conditions: human
In short: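 At seeding, live cells were stained with Hoechst33342, BioTracker Green Microtubule Cytoskeleton Dye, MitoTracker Red and Annexin V Alexa Fluor 680. After compound addition they were imaged on a CQ1 microscope at 37°C and 5% CO2, and CellPathfinder machine-learning gating sorted them into Hoechst high-intensity objects or normal cells, with normal cells further split into healthy, pyknosed or fragmented nuclei and pyknosed cells into mitotic or apoptotic. Tubulin, mitochondrial-mass and membrane-permeability phenotypes are given as per cents of cells with healthy nuclei.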

[3] = 12 h, 1 µM, compound concentration 1 uM, replicate 1
[4] = 12 h, 1 µM, compound concentration 1 uM, replicate 2
[5] = 12 h, 10 µM, compound concentration 10 uM, replicate 1
[6] = 12 h, 10 µM, compound concentration 10 uM, replicate 2
[7] = 24 h, 1 µM, compound concentration 1 uM, replicate 1
[8] = 24 h, 1 µM, compound concentration 1 uM, replicate 2
[9] = 24 h, 10 µM, compound concentration 10 uM, replicate 1
[10] = 24 h, 10 µM, compound concentration 10 uM, replicate 2
[11] = 48 h, 1 µM, compound concentration 1 uM, replicate 1
[12] = 48 h, 1 µM, compound concentration 1 uM, replicate 2
[13] = 48 h, 10 µM, compound concentration 10 uM, replicate 1
[14] = 48 h, 10 µM, compound concentration 10 uM, replicate 2

## CC(Cc1ccc(O)c(O)c1)C(C)Cc1ccc(O)c(O)c1 (stereo not drawn) [NORDIHYDROGUAIARETIC ACID]
U2OS [1]; 0 h, replicate number 1, timepoint 0 hours
  Growth Rate: 0
U2OS [1]; 6 h, replicate number 2, timepoint 6 hours
  Growth Rate: 0
U2OS [1]; 12 h, replicate number 1, timepoint 12 hours
  Growth Rate: 0
U2OS [1]; 18 h, replicate number 1, timepoint 18 hours
  Growth Rate: 0
U2OS [1]; 24 h, replicate number 1, timepoint 24 hours
  Growth Rate: 0
U2OS [2]; [3]
  Population Apoptotic (%): 64%
  Population Fragmented Nuclei (%): 11%
  Population Healthy Nuclei (%): 75%
  Population Hoechst High Intensity Objects (%): 8%
  Population Membrane Permeable-Phenotype (%): 3%
  Population Mitochondria Different-Phenotype (%): 8%
  Population Mitotic Cells (%): 35%
  Population Normal (%): 91%
  Population Pyknosed Nuclei (%): 12%
  Population Tubulin-Different-Phenotype (%): 10%
U2OS [2]; [4]
  Population Apoptotic (%): 0%
  Population Fragmented Nuclei (%): 3%
  Population Healthy Nuclei (%): 93%
  Population Hoechst High Intensity Objects (%): 15%
  Population Membrane Permeable-Phenotype (%): 0%
  Population Mitochondria Different-Phenotype (%): 1%
  Population Mitotic Cells (%): 100%
  Population Normal (%): 84%
  Population Pyknosed Nuclei (%): 3%
  Population Tubulin-Different-Phenotype (%): 25%
U2OS [2]; [5]
  Population Apoptotic (%): 35%
  Population Fragmented Nuclei (%): 19%
  Population Healthy Nuclei (%): 64%
  Population Hoechst High Intensity Objects (%): 14%
  Population Membrane Permeable-Phenotype (%): 7%
  Population Mitochondria Different-Phenotype (%): 12%
  Population Mitotic Cells (%): 64%
  Population Normal (%): 85%
  Population Pyknosed Nuclei (%): 16%
  Population Tubulin-Different-Phenotype (%): 30%
U2OS [2]; [6]
  Population Apoptotic (%): 0%
  Population Fragmented Nuclei (%): 2%
  Population Healthy Nuclei (%): 91%
  Population Hoechst High Intensity Objects (%): 6%
  Population Membrane Permeable-Phenotype (%): 2%
  Population Mitochondria Different-Phenotype (%): 10%
  Population Mitotic Cells (%): 100%
  Population Normal (%): 93%
  Population Pyknosed Nuclei (%): 5%
  Population Tubulin-Different-Phenotype (%): 38%
U2OS [2]; [7]
  Population Apoptotic (%): 45%
  Population Fragmented Nuclei (%): 12%
  Population Healthy Nuclei (%): 78%
  Population Hoechst High Intensity Objects (%): 7%
  Population Membrane Permeable-Phenotype (%): 4%
  Population Mitochondria Different-Phenotype (%): 7%
  Population Mitotic Cells (%): 54%
  Population Normal (%): 92%
  Population Pyknosed Nuclei (%): 8%
  Population Tubulin-Different-Phenotype (%): 11%
U2OS [2]; [8]
  Population Apoptotic (%): 0%
  Population Fragmented Nuclei (%): 2%
  Population Healthy Nuclei (%): 94%
  Population Membrane Permeable-Phenotype (%): 0%
  Population Mitochondria Different-Phenotype (%): 8%
  Population Mitotic Cells (%): 100%
  Population Pyknosed Nuclei (%): 2%
  Population Tubulin-Different-Phenotype (%): 23%
U2OS [2]; [9]
  Population Apoptotic (%): 61%
  Population Fragmented Nuclei (%): 18%
  Population Healthy Nuclei (%): 68%
  Population Hoechst High Intensity Objects (%): 14%
  Population Membrane Permeable-Phenotype (%): 10%
  Population Mitochondria Different-Phenotype (%): 15%
  Population Mitotic Cells (%): 38%
  Population Normal (%): 85%
  Population Pyknosed Nuclei (%): 12%
  Population Tubulin-Different-Phenotype (%): 59%
U2OS [2]; [10]
  Population Apoptotic (%): 16%
  Population Fragmented Nuclei (%): 2%
  Population Healthy Nuclei (%): 90%
  Population Hoechst High Intensity Objects (%): 5%
  Population Membrane Permeable-Phenotype (%): 1%
  Population Mitochondria Different-Phenotype (%): 9%
  Population Mitotic Cells (%): 83%
  Population Normal (%): 94%
  Population Pyknosed Nuclei (%): 7%
  Population Tubulin-Different-Phenotype (%): 61%
U2OS [2]; [11]
  Population Apoptotic (%): 43%
  Population Fragmented Nuclei (%): 9%
  Population Healthy Nuclei (%): 81%
  Population Hoechst High Intensity Objects (%): 2%
  Population Membrane Permeable-Phenotype (%): 2%
  Population Mitochondria Different-Phenotype (%): 18%
  Population Mitotic Cells (%): 56%
  Population Normal (%): 97%
  Population Pyknosed Nuclei (%): 8%
  Population Tubulin-Different-Phenotype (%): 14%
U2OS [2]; [12]
  Population Apoptotic (%): 20%
  Population Fragmented Nuclei (%): 8%
  Population Healthy Nuclei (%): 86%
  Population Hoechst High Intensity Objects (%): 6%
  Population Membrane Permeable-Phenotype (%): 4%
  Population Mitochondria Different-Phenotype (%): 9%
  Population Mitotic Cells (%): 80%
  Population Normal (%): 93%
  Population Pyknosed Nuclei (%): 5%
  Population Tubulin-Different-Phenotype (%): 30%
U2OS [2]; [13]
  Population Apoptotic (%): 72%
  Population Fragmented Nuclei (%): 15%
  Population Healthy Nuclei (%): 74%
  Population Hoechst High Intensity Objects (%): 9%
  Population Membrane Permeable-Phenotype (%): 6%
  Population Mitochondria Different-Phenotype (%): 18%
  Population Mitotic Cells (%): 27%
  Population Normal (%): 90%
  Population Pyknosed Nuclei (%): 9%
  Population Tubulin-Different-Phenotype (%): 76%
U2OS [2]; [14]
  Population Apoptotic (%): 66%
  Population Fragmented Nuclei (%): 1%
  Population Healthy Nuclei (%): 92%
  Population Hoechst High Intensity Objects (%): 6%
  Population Membrane Permeable-Phenotype (%): 4%
  Population Mitochondria Different-Phenotype (%): 16%
  Population Mitotic Cells (%): 33%
  Population Normal (%): 93%
  Population Pyknosed Nuclei (%): 6%
  Population Tubulin-Different-Phenotype (%): 77%
